Test results reported in ChEMBL document CHEMBL1152819, “Evaluation of hexadecyloxypropyl-9-R-[2-(Phosphonomethoxy)propyl]- adenine, CMX157, as a potential treatment for human immunodeficiency virus type 1 and hepatitis B virus infections” (Antimicrob Agents Chemother, 2007).

Columns and labels:
[1] = Tmax in Sprague-Dawley rat at 100 mg/kg, po administered daily for 7 days measured on day 7; type: ADME, organism-based; set-up: dose 100 mg/kg, route oral; conditions: in vivo
How it was run: (§1)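 Sprague-Dawley rats, 8–12 weeks old, dosed orally once daily for 7 days and not fasted. Blood taken at 0.5, 1, 2, 4, 12 and 24 h after dosing on days 1 and 7, one rat/sex/time point. Plasma deproteinized, analyte separated by mixed-mode HPLC and quantified by MS/MS, LOQ 1 ng/ml, values below LOQ set to zero. Noncompartmental analysis: Tmax read from plotted data, AUC by linear-log trapezoidal rule.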

[2] = AUC (0 to 24 hrs) in Sprague-Dawley rat at 10 mg/kg, po administered daily for 7 days measured on day 7; type: ADME, organism-based; set-up: time < 24 hr, dose 10 mg/kg, route oral; conditions: plasma
How it was run: (§2)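 Oral once daily for 7 days, vehicle or 10, 30 or 100 mg/kg/day, Sprague-Dawley rats 8-12 weeks old, not fasted. Plasma sampled 0.5, 1, 2, 4, 12, 24 h after dosing on days 1 and 7 (1 rat/sex/time point). CMX157 and tenofovir measured by HPLC-MS/MS, LOQ 1 ng/ml (values below set to zero). Noncompartmental analysis; Cmax/Tmax by direct observation, AUC by linear-log trapezoidal rule.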

[3] = system: Rattus norvegicus; assay: Toxicity in Sprague-Dawley rat assessed as hematological changes at 10 to 100 mg/kg, po administered daily for 7 days; type: organism-based; set-up: dose 10-100 mg/kg, route oral; conditions: in vivo, 168 h
How it was run: (§3)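 Sprague-Dawley rats (3/sex/group), 8–12 weeks old, given vehicle or 10, 30 or 100 mg/kg/day orally once daily for 7 days. Serum biochemistry, hematology and urinalysis done at day 7. At necropsy, control and high-dose rats examined grossly, organs weighed, and all tissues processed for histopathology.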

[4] = Selectivity index, ratio of CC50 for human HepG2(2.2.15) cells to EC50 for HBV
[5] = Selectivity index, ratio of CC50 for human HepG2 cells to EC50 for HBV
[6] = system: Rattus norvegicus; assay: Toxicity in Sprague-Dawley rat assessed as mortality at 10 to 100 mg/kg, po administered daily for 7 days; type: organism-based; set-up: dose 10-100 mg/kg, route oral; conditions: in vivo, 168 h
How it was run: (§4)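 Sprague-Dawley rats (3/sex/group), 8–12 weeks old, given vehicle or 10, 30 or 100 mg/kg/day orally once daily for 7 days. Mortality, morbidity, clinical observations, body weight and food consumption recorded daily.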

[7] = system: Rattus norvegicus; assay: Toxicity in Sprague-Dawley rat assessed as ophthalmological changes at 10 to 100 mg/kg, po administered daily for 7 days; type: organism-based; set-up: dose 10-100 mg/kg, route oral; conditions: in vivo, 168 h
[8] = system: Rattus norvegicus; assay: Toxicity in Sprague-Dawley rat assessed as change in clinical chemistry parameters at 10 to 100 mg/kg, po administered daily for 7 days; type: organism-based; set-up: dose 10-100 mg/kg, route oral; conditions: in vivo, 168 h; how it was run: as §3
[9] = system: Rattus norvegicus; assay: Toxicity in Sprague-Dawley rat assessed as change in coagulation parameters at 10 to 100 mg/kg, po administered daily for 7 days; type: organism-based; set-up: dose 10-100 mg/kg, route oral; conditions: in vivo, 168 h
[10] = Elimination half life in Sprague-Dawley rat at 100 mg/kg, po administered daily for 7 days measured on day 7; type: ADME, organism-based; set-up: dose 100 mg/kg, route oral; conditions: in vivo, read-out: beta t1/2 (converted); how it was run: as §2
[11] = system: Rattus norvegicus; assay: Toxicity in Sprague-Dawley rat assessed as change in urinalysis parameters at 10 to 100 mg/kg, po administered daily for 7 days; type: organism-based; set-up: dose 10-100 mg/kg, route oral; conditions: in vivo, 168 h; how it was run: as §3
[12] = AUC (0 to 24 hrs) in Sprague-Dawley rat at 30 mg/kg, po administered daily for 7 days measured on day 7; type: ADME, organism-based; set-up: time < 24 hr, dose 30 mg/kg, route oral; conditions: plasma; how it was run: as §2
[13] = Selectivity index, ratio of CC50 for human PBMC to EC50 for HIV1 clade B HT/92/599 isolate
How it was run: (§5)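 Fresh human PBMCs, seronegative for HIV and HBV, infected with HIV-1 clade B HT/92/599. Antiviral read-out by reverse transcriptase reduction; cytotoxicity by XTT staining. EC50, CC50 and CC50/EC50 taken from data plots, given as mean ± standard deviation of triplicate determinations.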

[14] = system: Rattus norvegicus; assay: Toxicity in Sprague-Dawley rat assessed as microscopic lesions at 10 to 100 mg/kg, po administered daily for 7 days; type: organism-based; set-up: dose 10-100 mg/kg, route oral; conditions: in vivo, 168 h; how it was run: as §3
[15] = Tmax in Sprague-Dawley rat at 10 mg/kg, po administered daily for 7 days measured on day 7; type: ADME, organism-based; set-up: dose 10 mg/kg, route oral; conditions: in vivo; how it was run: as §1
[16] = system: Human immunodeficiency virus 1; assay: Antiviral activity against HIV1 LAI in human MT2 cells assessed as inhibition of p24 antigen production by ELISA; type: functional, organism-based; conditions: Human immunodeficiency virus 1, LAI
How it was run: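 MT-2 cells in RPMI 1640 with 10% FBS and 10 mM HEPES, infected with HIV-1 LAI at MOI 0.001 TCID50/cell. Incubated with threefold serial dilutions, three wells per dilution. EC50 taken as the concentration inhibiting p24 antigen production by 50%.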

[17] = AUC (0 to 24 hrs) in Sprague-Dawley rat at 30 mg/kg, po administered daily for 7 days measured on day 1; type: ADME, organism-based; set-up: time < 24 hr, dose 30 mg/kg, route oral; conditions: plasma; how it was run: as §1
[18] = system: Rattus norvegicus; assay: Toxicity in Sprague-Dawley rat assessed as change in organ weight at 10 to 100 mg/kg, po administered daily for 7 days; type: organism-based; set-up: dose 10-100 mg/kg, route oral; conditions: in vivo, 168 h; how it was run: as §3
[19] = system: Rattus norvegicus; assay: Toxicity in Sprague-Dawley rat assessed as change in erythrocyte morphology at 10 to 100 mg/kg, po administered daily for 7 days; type: organism-based; set-up: dose 10-100 mg/kg, route oral; conditions: in vivo, 168 h
[20] = system: Rattus norvegicus; assay: Toxicity in Sprague-Dawley rat assessed as change in food consumption at 10 to 100 mg/kg, po administered daily for 7 days; type: organism-based; set-up: dose 10-100 mg/kg, route oral; conditions: in vivo, 168 h; how it was run: as §4
[21] = system: Rattus norvegicus; assay: Toxicity in Sprague-Dawley rat assessed as change in body weight at 10 to 100 mg/kg, po administered daily for 7 days; type: organism-based; set-up: dose 10-100 mg/kg, route oral; conditions: in vivo, 168 h; how it was run: as §4
[22] = Tmax in Sprague-Dawley rat at 100 mg/kg, po administered daily for 7 days measured on day 1; type: ADME, organism-based; set-up: dose 100 mg/kg, route oral; conditions: in vivo; how it was run: as §1
[23] = system: Hepatitis B virus; assay: Antiviral activity against HBV in human HepAD38 cells assessed as intracellular viral DNA levels treated for 3 days measured on day 6 […] by RT-PCR; type: functional, organism-based
How it was run: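 HepAD38 cells seeded at 5 x 10^5/well, grown 2-3 days with 0.3 µg/ml tetracycline, then induced by PBS wash and tetracycline/G418-free medium with or without compound at 37°C, 5% CO2. Medium changed after 3 days. Intracellular HBV DNA measured on day 6 postinduction by TaqMan real-time PCR against a plasmid standard curve, given as % of mock.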

[24] = Cytotoxicity against human MT2 cells; type: cell-based
How it was run: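 MT-2 cells in RPMI 1640 with 10% FBS and 10 mM HEPES, exposed to threefold serial drug dilutions. CC50 calculated from cell counts and viability.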

[25] = Tmax in Sprague-Dawley rat at 30 mg/kg, po administered daily for 7 days measured on day 1; type: ADME, organism-based; set-up: dose 30 mg/kg, route oral; conditions: in vivo; how it was run: as §1
[26] = Cytotoxicity against human PBMC by XTT assay; type: cell-based; how it was run: as §5
[27] = AUC (0 to 24 hrs) in Sprague-Dawley rat at 100 mg/kg, po administered daily for 7 days measured on day 7; type: ADME, organism-based; set-up: time < 24 hr, dose 100 mg/kg, route oral; conditions: plasma; how it was run: as §2
[28] = Selectivity index, ratio of CC50 for human MT2 cells to EC50 for HIV1 LAI; type: toxicity, cell-based; conditions: read-out: Ratio CC50/EC50
[29] = Tmax in Sprague-Dawley rat at 10 mg/kg, po administered daily for 7 days measured on day 1; type: ADME, organism-based; set-up: dose 10 mg/kg, route oral; conditions: in vivo; how it was run: as §1
[30] = system: Rattus norvegicus; assay: Toxicity in Sprague-Dawley rat assessed as change in gross necroscopy at 10 to 100 mg/kg, po administered daily for 7 days; type: organism-based; set-up: dose 10-100 mg/kg, route oral; conditions: in vivo, 168 h; how it was run: as §3
[31] = AUC (0 to 24 hrs) in Sprague-Dawley rat at 100 mg/kg, po administered daily for 7 days measured on day 1; type: ADME, organism-based; set-up: time < 24 hr, dose 100 mg/kg, route oral; conditions: plasma; how it was run: as §1
[32] = system: Hepatitis B virus; assay: Antiviral activity against HBV in human HepG2(2.2.15) cells assessed as viral DNA levels treated for 9 days measured after 24 hrs; type: functional, organism-based
How it was run: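 Confluent 2.2.15 cells in RPMI 1640 with 2% FBS, given nine consecutive daily doses with daily medium change (six cultures per concentration on two replicate plates). HBV DNA quantified by blot hybridization 24 h after the last treatment.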

[33] = Tmax in Sprague-Dawley rat at 30 mg/kg, po administered daily for 7 days measured on day 7; type: ADME, organism-based; set-up: dose 30 mg/kg, route oral; conditions: in vivo; how it was run: as §1
[34] = AUC (0 to 24 hrs) in Sprague-Dawley rat at 10 mg/kg, po administered daily for 7 days measured on day 1; type: ADME, organism-based; set-up: time < 24 hr, dose 10 mg/kg, route oral; conditions: plasma; how it was run: as §1
[35] = Elimination half life in Sprague-Dawley rat at 100 mg/kg, po administered daily for 7 days measured on day 1; type: ADME, organism-based; set-up: dose 100 mg/kg, route oral; conditions: in vivo, read-out: beta t1/2 (converted); how it was run: as §2
[36] = system: Human immunodeficiency virus 1; assay: Antiviral activity against HIV1 clade B HT/92/599 isolate in human PBMC assessed as reduction in reverse transcriptase; type: functional, organism-based; conditions: Human immunodeficiency virus 1, clade B; how it was run: as §5
[37] = system: HepG2; assay: Cytotoxicity against human HepG2 cells by MTS assay; type: cell-based; conditions: Homo sapiens, HepG2
How it was run: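 Exponentially growing HepG2 cells (parent hepatoma line); cytostatic effect measured by MTS method.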

[38] = Cytotoxicity against human HepG2(2.2.15) cells after 24 hrs by neutral red uptake assay; type: cell-based; conditions: Homo sapiens, HepG2 2.2.15, 24 h
How it was run: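 Confluent 2.2.15 cells given nine daily treatments. Neutral red uptake read by absorbance of internalized dye 24 h after the last treatment, three cultures per concentration.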

## CCCCCCCCCCCCCCCCOCCCOP(=O)(O)CO[C@H](C)Cn1cnc2c(N)ncnc21 [TENOFOVIR EXALIDEX]
[1]
  Tmax: 2 h
[2]
  AUC at 24 h: 435 ng·h/mL
[3]
  Activity: Non-toxic
[4]
  Ratio CC50/EC50: >187.5
[5]
  Ratio CC50/EC50: 38.4
[6]
  Activity: Non-toxic
[7]
  Activity: Non-toxic
[8]
  Activity: Non-toxic
[9]
  Activity: Non-toxic
[10]
  half-life: 1.6 h
[11]
  Activity: Non-toxic
[12]
  AUC at 24 h: 1540 ng·h/mL
[13]
  Ratio CC50/EC50: 12000
[14]
  Activity: Non-toxic
[15]
  Tmax: 0.5 h
[16]
  EC50: < 0.01 nM
[17]
  AUC(0-t) at 24 h: 1830 ng·h/mL
[18]
  Activity: Non-toxic
[19]
  Activity: Non-toxic
[20]
  Activity: Non-toxic
[21]
  Activity: Non-toxic
[22]
  Tmax: 2 h
[23]
  EC50: 490 nM
[24]
  CC50: 54000 nM
[25]
  Tmax: 2 h
[26]
  CC50: 144000 nM
[27]
  AUC at 24 h: 8410 ng·h/mL
[28]
  selectivity ratio: > 5.4e+06
[29]
  Tmax: 0.5 h
[30]
  Activity: Non-toxic
[31]
  AUC(0-t) at 24 h: 5410 ng·h/mL
[32]
  EC50: 1600 nM
[33]
  Tmax: 1 h
[34]
  AUC(0-t) at 24 h: 442 ng·h/mL
[35]
  half-life: 2.5 h
[36]
  EC50: 12 nM
[37]
  EC50: > 18800 nM
[38]
  EC50: > 300000 nM
